# Screening results (PubChem)
# Most compounds without a hit are left out; they make up all but 2.4% or so of the library.
# ARNT TACC3 PPI = disruptors of human ARNT/TACC3 interaction; Q9Y6A5; AlphaScreen His-ARNT PAS-B/GST-TACC3 binding, luminescence; TACC3 fragment carries E629A point mutation; inhibition, % at 9.99 µM; 390,000 compounds, 0.66% hits; AID 623870;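 active = mean inhibition of replicates at least 50% and at least half of replicates each reaching 50%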;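 also: 0% = complete ARNT plus TACC3 wells and 100% = ARNT alone without TACC3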
# S100A4 inh HTS = inhibitors of human S100A4 binding to myosin IIA peptide; AID 652163; S100A4/TAMRA-MyoIIA peptide fluorescence polarization; inhibition, % at 10.7 µM; 360,000 compounds, 0.14% hits; P26447;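 active = mean inhibition of at least 70% across replicates, with every replicate also reaching that level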
# Target sequence (P26447 whole entry, looked up): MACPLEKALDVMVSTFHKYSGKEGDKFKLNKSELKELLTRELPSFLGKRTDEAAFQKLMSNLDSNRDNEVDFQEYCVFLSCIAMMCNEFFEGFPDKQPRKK
#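 Assay system: human S100A4 monomer with TAMRA-labelled myosin IIA peptide / Buffer or medium: Calcium-containing HEPES buffer, pH 7.2 / Reagent: TAMRA-labelled myosin IIA heavy-chain peptide probe, 5 nM / Compound: one dose per compound / Timing: polarization read 5 min after assay mix addition, stable 5–60 min / Benchmarks: neutral control DMSO, positive control TFP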
# ERAP1 inh = inhibitors of human ERAP1 aminopeptidase. Q9NZ08. recombinant ERAP1, Leu-AMC fluorescence, 60 min. inhibition, % at 10.7 µM. 340,000 compounds, 0.15% hits;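 active = mean replicate inhibition of at least 30%, or all replicates individually reaching that 30% level; inactive = mean below 30% and not every replicate reaching it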;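 also: 0% = neutral control wells and 100% = L-leucinethiol positive control wells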
# CASP6 VEID inh = blocks human caspase-6 cleavage activity; purified caspase-6, Z-VEID-R110 cleavage fluorescence; inhibition, % at 12.5 µM; 350,000 compounds, 0.53% hits;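 active = mean inhibition across replicates at least about 35%, with every replicate also reaching that limit, limit read from the data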;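 also: 0% = median of neutral control wells and 100% = no fluorescence left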
# Target sequence (P55212 24-179 limits assumed): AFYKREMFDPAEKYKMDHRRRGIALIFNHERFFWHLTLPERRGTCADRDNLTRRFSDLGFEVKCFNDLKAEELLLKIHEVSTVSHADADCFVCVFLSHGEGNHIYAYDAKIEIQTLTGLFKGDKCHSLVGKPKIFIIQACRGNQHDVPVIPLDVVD
# Target sequence (P55212 194-293 limits assumed): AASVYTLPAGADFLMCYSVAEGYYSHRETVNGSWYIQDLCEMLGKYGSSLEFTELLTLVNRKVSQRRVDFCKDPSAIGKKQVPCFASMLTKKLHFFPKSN
# Ecoli rRNA inh = inhibits bacterial ribosomal RNA function over humanized ribosomes | GFP signal change (wild-type ribosome), % (concentration not given with the values) | E. coli WT GFP vs humanized-ribosome RFP mutants, fluorescence, 24 h; hits give low values; DMSO median 0, no signal -100 | AID 720706 | 350,000 compounds, 1.6% hits;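 active = significant combined selectivity score with lowered wild-type GFP, culture density cut under 30%, mutant RFP and density less affected; inactive = any of these conditions unmet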
# PGC1a acetyl inh = lowers PGC1a acetylation signal in U2OS cells; AlphaScreen anti-acetyl-lysine; with virally co-expressed GCN5 acetyltransferase; inhibition, % at 15.6 µM; 350,000 compounds, 0.17% hits;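 active = every replicate shows inhibition of at least 40%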;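 also: 0% = neutral control wells and 100% = positive control wells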
# * = called active by the depositor; ? = inconclusive; nt = not tested or not shown; + = active, no number.
SMILES,ARNT TACC3 PPI,S100A4 inh HTS,ERAP1 inh,CASP6 VEID inh,Ecoli rRNA inh,PGC1a acetyl inh
N=c1c(C(=O)NCC2CCCO2)cc2c(=O)n3ccccc3nc2n1C1CCCCC1 (stereo unspecified),-7,2,121*,1,10,5
N#C[C@@H]1[C@@H](c2ccccc2C2=CCCCC2)[C@H](CO)N1C(=O)NC1CCCCC1,nt,-5,1,0,-1,0
Cc1noc(C)c1NC(=O)Nc1ccc2c(c1)C(=O)N([C@H](C)CO)C[C@H](C)[C@@H](CN(C)C(=O)Nc1c(C)noc1C)OCCCC[C@@H](C)O2,-6,5,-2,1,1,-6
Cc1ccc(NC(=O)Nc2nnc(-c3ccccc3)o2)cc1,21,-1,-1,38*,17,nt
COc1ccc(-n2c(-c3ccc(Cl)cc3Cl)n[nH]c2=S)c(OC)c1,-2,-2,0,0,-32*,-6
CN1C(=O)c2cc(NC(=O)C3CCCC3)ccc2OC[C@H]2O[C@@H](CC(=O)NCC(F)(F)F)CC[C@H]21,9,1,-3,1,5,-4
C[C@@H]1CN([C@@H](C)CO)C(=O)c2cc(NC(=O)Nc3ccc4c(c3)OCO4)ccc2O[C@@H](C)CCCCO[C@@H]1CN(C)C(=O)c1ccccc1,23,-4,-5,-1,1,11
COc1cc(C(F)(F)F)c(C(=O)N(C)Cc2ccc(Cl)c(Cl)c2)cn1,12,-1,4,0,-22*,-4
Cc1ccc(NC(=S)Nc2cccc3cnccc23)cc1C,45,-4,2,3,-41,17
O=C(C=Cc1ccco1)c1cc(Cl)ccc1O,3,-9,1,45*,-10,-7
O=C(CNC(=S)N(Cc1ccc(F)cc1)C1CCCCC1)NCC1CCCO1 (stereo unspecified),-7,-11,3,0,4,0
COc1ccc(NC(=O)Nc2ccc3c(c2)C(=O)N([C@@H](C)CO)C[C@@H](C)[C@H](CN(C)C(=O)Nc2c(C)noc2C)OCCCC[C@H](C)O3)cc1,nt,18,-1,0,0,10
O=C(C[C@@H]1CC[C@@H](NC(=O)Cc2cccnc2)[C@H](CO)O1)Nc1ccc(-c2ccccc2)cc1,-1,127*,-2,-1,-9,nt
O=C(N/N=C/c1ccc(O)c(O)c1)N/N=C/c1ccc(O)c(O)c1,21,1,9,75*,6,nt
O=C1Nc2cc(Cl)cnc2N2CCCC12 (stereo unspecified),2,-2,2,40*,9,-13
CNC[C@H]1Oc2c(NC(=O)Nc3ccc(OC)cc3)cccc2C(=O)N([C@H](C)CO)C[C@@H]1C,-21,-8,-2,0,3,-12
C[C@@H](NC(=O)C[C@H]1C=C[C@@H](NC(=O)C2CCC2)[C@H](CO)O1)c1ccccc1,-4,101*,4,-6,2,nt
CCCCCOc1ccc(/C=c2\sc3nc(=O)c(-c4ccccc4)nn3c2=O)cc1OC,nt,1,0,-1,0,nt
Cc1ccc(N=C2C(=O)Nc3c(C)cccc32)cc1,-5,-3,nt,1,10,0
Cc1ccc(/C(=N/Nc2ncnc3ccccc23)C(=O)O)cc1,61*,2,2,12,-3,-31
C[C@@H]1CN([C@H](C)CO)C(=O)Cc2cc(NS(=O)(=O)c3ccccc3)ccc2O[C@@H]1CN(C)Cc1ccccc1,6,79*,0,6,-2,-5
O=C(NCCc1cccs1)c1ccc(CS(=O)Cc2ccc(Cl)cc2)o1 (stereo unspecified),3,-4,4,2,-24*,-3
Cn1cc(/C=C/c2cc[n+](C)cc2)c2cc(Cl)ccc21,-1,-8,13,-23,60,-6
COc1ccc(C(=O)Oc2ccc[nH]c2=O)cc1,nt,-7,0,1,5,nt
Cc1[nH]c(=O)c(C(=O)/C=C/c2ccccc2F)c2c1CCCC2,-1,1,0,1,-18*,41
SMILES,ARNT TACC3 PPI,S100A4 inh HTS,ERAP1 inh,CASP6 VEID inh,Ecoli rRNA inh,PGC1a acetyl inh
COc1cc([N+](=O)[O-])cc(/C=N/NC(=O)Cn2cncn2)c1O,61*,0,5,1,1,-2
Brc1ccc(N/N=C(/N=Nc2nn[nH]n2)c2ccccc2)cc1,45,3,-3,19,-56,97*
CCN1C(=O)CSC1=Nc1ccc(Cl)c(Cl)c1,+,5,1,2,-27,-1
C[C@H](CO)N1C[C@H](C)[C@H](CN(C)Cc2cccc(C(F)(F)F)c2)Oc2ncc(-c3cc4ccccc4o3)cc2C1=O,0,0,4,-2,-3,2
O=C1CSC(=Nc2ccc(Cl)cc2)N1Cc1ccco1,3,1,nt,-2,-26,?
O=C(CSc1nnc(-c2ccco2)n1-c1ccccc1)NCc1ccco1,-5,nt,nt,nt,nt,9
CCOc1ccccc1Nc1cc2n(c(=O)n1)CCc1cc(OC)c(OC)cc1-2,18,0,2,-3,-17,nt
COc1ccc2[nH]cc(C(=O)NCCc3ccccc3)c(=O)c2c1,-2,-1,-2,-3,-21*,nt
NNc1nc(-c2ccccc2)cc(-c2ccc(Br)cc2)n1,11,-13,1,-2,-25*,-10
CC(=O)Nc1ccc(S(=O)(=O)NNC(=O)C(=O)NNc2ccccn2)cc1,75*,5,nt,-4,-2,11
COc1ccc(NC(=O)Nc2ccc3c(c2)CC(=O)N([C@H](C)CO)C[C@@H](C)[C@@H](CN(C)Cc2ccc(Cl)c(Cl)c2)O3)cc1,nt,nt,nt,nt,4,-16
Oc1ccc(C=Nc2ccc(N3CCOCC3)cc2)c(O)c1,nt,nt,nt,nt,nt,64*
CC1=Nc2cc(C(=O)NCC3CCCO3)ccc2Sc2ccc(Br)cc21 (stereo unspecified),3,10,1,0,-22*,-2
CO[C@H]1CN(C)C(=O)c2ccc(NC(C)=O)cc2OC[C@@H](C)N(C(=O)c2ccccc2)C[C@@H]1C,4,15,0,0,-1,-2
Cc1occc1C(=O)Nc1ccc2c(c1)OCCO2,-3,nt,nt,nt,nt,4
C[C@H]1CN([C@@H](C)CO)C(=O)Cc2cc(NC(=O)Nc3cccc4ccccc34)ccc2O[C@H]1CN(C)Cc1ccc(Oc2ccccc2)cc1,42,-5,0,1,4,-4
O=C1C2=C(c3ccccc31)[N+](=O)[C@@H]1CCCC[C@@H]1N2[O-],13,5,-3,63*,-14,25
CCOC(=O)c1nc2c(ccc3ccccc32)cc1C,nt,-2,2,-2,-31*,-11
COc1ccc2c3c([nH]c2c1)[C@H](CO)N(Cc1ccccc1OC)CC31CN(C)C1,nt,-5,53*,nt,2,10
CC(=O)/C(C#N)=C1\NC(=O)C(Cc2ccccc2)S1 (stereo unspecified),nt,nt,nt,nt,nt,-2
CC(C)CC#Cc1ccc2c(c1)O[C@@H](CN(C)C(=O)c1cnccn1)[C@@H](C)CN([C@@H](C)CO)S2(=O)=O,4,4,-2,1,1,1
COc1ccc(S(=O)(=O)Nc2ccc3c(c2)C(=O)N([C@H](C)CO)C[C@H](C)[C@H](CN(C)S(C)(=O)=O)O3)cc1,nt,3,-1,2,4,-5
